The source made the active and inactive calls. No cut-off for these calls is given here.
Key:
[1] = target: T1, Serine/threonine-protein kinase TAO2 (Homo sapiens) (UniProt Q9UL54); experiment: Inhibition of human TAO2; conditions: concentration not given here
T1 sequence (whole entry): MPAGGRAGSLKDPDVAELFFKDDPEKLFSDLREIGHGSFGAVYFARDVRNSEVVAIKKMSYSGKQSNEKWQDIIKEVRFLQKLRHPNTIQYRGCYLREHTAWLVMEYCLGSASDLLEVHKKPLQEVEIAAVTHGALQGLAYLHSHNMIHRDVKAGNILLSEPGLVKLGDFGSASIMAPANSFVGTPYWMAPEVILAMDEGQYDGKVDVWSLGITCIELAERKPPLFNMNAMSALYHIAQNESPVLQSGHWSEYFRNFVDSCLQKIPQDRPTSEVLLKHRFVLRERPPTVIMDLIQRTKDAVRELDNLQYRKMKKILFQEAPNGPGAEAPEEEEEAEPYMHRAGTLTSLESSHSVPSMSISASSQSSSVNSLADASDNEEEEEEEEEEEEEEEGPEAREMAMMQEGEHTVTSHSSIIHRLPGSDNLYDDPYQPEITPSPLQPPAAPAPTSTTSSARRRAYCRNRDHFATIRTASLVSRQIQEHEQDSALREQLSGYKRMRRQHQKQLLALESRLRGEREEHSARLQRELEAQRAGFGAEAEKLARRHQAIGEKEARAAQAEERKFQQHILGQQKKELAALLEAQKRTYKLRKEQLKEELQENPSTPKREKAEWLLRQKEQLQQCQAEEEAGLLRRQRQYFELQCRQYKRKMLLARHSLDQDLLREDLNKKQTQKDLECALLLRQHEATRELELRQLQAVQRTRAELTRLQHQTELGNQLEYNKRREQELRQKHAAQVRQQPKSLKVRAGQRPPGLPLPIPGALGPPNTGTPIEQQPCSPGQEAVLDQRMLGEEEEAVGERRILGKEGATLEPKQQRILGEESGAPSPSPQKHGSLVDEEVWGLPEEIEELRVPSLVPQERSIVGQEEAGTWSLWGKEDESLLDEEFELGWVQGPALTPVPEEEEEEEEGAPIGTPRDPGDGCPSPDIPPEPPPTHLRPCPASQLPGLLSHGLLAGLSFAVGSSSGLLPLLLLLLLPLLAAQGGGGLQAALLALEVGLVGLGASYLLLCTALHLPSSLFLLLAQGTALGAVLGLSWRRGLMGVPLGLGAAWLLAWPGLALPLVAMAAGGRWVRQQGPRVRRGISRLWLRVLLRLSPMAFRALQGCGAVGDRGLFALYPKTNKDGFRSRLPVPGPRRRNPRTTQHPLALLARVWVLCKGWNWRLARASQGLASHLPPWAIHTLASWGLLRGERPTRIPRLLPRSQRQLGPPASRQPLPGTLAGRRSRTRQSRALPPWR

[2] = target: T2, Mitogen-activated protein kinase kinase kinase 5 (Homo sapiens) (UniProt Q99683); experiment: Binding affinity to ASK1 (unknown origin) assessed as change in melting temperature at 1 uM by SYPRO orange dye-based DSF analysis
T2 sequence (whole entry): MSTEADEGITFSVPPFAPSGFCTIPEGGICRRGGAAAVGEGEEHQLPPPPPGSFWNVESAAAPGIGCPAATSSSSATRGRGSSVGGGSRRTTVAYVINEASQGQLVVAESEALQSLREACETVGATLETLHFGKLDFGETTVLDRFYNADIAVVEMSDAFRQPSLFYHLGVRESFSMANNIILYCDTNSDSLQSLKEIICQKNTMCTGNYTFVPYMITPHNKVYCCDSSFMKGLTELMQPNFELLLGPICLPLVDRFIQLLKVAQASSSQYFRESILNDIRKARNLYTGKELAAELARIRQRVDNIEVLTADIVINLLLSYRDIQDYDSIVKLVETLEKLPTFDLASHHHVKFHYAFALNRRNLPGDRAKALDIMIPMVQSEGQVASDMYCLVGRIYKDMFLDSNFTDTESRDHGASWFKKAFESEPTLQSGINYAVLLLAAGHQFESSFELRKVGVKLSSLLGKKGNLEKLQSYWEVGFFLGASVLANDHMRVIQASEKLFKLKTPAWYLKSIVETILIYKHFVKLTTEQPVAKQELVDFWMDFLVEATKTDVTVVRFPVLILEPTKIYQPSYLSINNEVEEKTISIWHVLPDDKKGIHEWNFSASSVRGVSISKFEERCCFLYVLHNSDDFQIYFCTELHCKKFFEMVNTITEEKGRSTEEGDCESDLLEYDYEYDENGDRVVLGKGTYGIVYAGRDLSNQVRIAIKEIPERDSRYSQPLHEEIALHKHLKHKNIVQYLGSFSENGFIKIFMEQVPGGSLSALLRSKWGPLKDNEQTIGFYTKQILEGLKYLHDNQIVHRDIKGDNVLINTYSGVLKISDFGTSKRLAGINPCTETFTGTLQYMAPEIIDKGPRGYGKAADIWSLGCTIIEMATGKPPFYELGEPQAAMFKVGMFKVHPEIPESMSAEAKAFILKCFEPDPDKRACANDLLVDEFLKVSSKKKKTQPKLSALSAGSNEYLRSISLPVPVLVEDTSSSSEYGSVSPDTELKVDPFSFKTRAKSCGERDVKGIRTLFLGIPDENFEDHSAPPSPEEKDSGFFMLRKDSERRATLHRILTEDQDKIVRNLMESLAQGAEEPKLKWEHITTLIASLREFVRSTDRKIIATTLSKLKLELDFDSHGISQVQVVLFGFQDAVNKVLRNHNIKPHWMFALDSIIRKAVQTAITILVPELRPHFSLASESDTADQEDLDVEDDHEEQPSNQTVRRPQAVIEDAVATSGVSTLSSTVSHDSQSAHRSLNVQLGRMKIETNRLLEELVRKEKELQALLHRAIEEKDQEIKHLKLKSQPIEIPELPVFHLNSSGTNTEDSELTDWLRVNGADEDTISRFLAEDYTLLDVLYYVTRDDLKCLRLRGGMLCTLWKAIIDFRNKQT
Summary of the method: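 Differential scanning fluorimetry: each compound's melting-temperature shift (ΔTm, °C) was measured on the kinase protein. Compounds giving a TAOK2 ΔTm above 0.5 °C were also run against p38 and ASK1. Selectivity (ΔΔTm) was taken as the TAOK2 ΔTm minus the p38 or ASK1 ΔTm.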

[3] = target: Mitogen-activated protein kinase 8 (Homo sapiens) (UniProt P45983); experiment: Inhibition of human JNK1; conditions: concentration not given here
[4] = target: Cyclin-dependent kinase 1 (Homo sapiens) (UniProt P06493); experiment: Inhibition of human CDK1; conditions: concentration not given here
[5] = target: Glycogen synthase kinase-3 beta (Homo sapiens) (UniProt P49841); experiment: Inhibition of human GSK3beta; conditions: concentration not given here
[6] = target: Mitogen-activated protein kinase kinase kinase kinase 4 (Homo sapiens) (UniProt O95819); experiment: Inhibition of human HGK; conditions: concentration not given here
[7] = target: T1, Serine/threonine-protein kinase TAO2 (Homo sapiens); experiment: Inhibition of TAOK2 in human U2OS cells assessed as inhibition of cellular autophagy measured as P62 accumulation at 50 uM after 24 hrs by western blot analysis; format: cell-based
Summary of the method: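 GFP–LC3-expressing U2OS cells were treated for 24 h with compound at 50 µM or with DMSO alone. p62 (SQSTM1) abundance was then assessed by Western blotting as a readout of autophagic degradation.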

Chain of Mitogen-activated protein kinase 8 (Homo sapiens) (P45983 whole entry): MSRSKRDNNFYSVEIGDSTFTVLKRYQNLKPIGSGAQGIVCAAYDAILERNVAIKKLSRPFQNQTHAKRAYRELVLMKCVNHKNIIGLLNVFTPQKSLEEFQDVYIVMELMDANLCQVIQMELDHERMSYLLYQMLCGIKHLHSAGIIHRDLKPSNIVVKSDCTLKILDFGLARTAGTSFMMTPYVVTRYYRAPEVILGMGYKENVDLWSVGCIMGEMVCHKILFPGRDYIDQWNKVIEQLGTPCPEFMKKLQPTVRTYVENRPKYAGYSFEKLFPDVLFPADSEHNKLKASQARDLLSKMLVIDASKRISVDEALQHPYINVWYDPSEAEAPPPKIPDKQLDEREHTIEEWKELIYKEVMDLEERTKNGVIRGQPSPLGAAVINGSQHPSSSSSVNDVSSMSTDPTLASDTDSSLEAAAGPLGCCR
Chain of Mitogen-activated protein kinase kinase kinase kinase 4 (Homo sapiens) (O95819 2-1239 limits assumed): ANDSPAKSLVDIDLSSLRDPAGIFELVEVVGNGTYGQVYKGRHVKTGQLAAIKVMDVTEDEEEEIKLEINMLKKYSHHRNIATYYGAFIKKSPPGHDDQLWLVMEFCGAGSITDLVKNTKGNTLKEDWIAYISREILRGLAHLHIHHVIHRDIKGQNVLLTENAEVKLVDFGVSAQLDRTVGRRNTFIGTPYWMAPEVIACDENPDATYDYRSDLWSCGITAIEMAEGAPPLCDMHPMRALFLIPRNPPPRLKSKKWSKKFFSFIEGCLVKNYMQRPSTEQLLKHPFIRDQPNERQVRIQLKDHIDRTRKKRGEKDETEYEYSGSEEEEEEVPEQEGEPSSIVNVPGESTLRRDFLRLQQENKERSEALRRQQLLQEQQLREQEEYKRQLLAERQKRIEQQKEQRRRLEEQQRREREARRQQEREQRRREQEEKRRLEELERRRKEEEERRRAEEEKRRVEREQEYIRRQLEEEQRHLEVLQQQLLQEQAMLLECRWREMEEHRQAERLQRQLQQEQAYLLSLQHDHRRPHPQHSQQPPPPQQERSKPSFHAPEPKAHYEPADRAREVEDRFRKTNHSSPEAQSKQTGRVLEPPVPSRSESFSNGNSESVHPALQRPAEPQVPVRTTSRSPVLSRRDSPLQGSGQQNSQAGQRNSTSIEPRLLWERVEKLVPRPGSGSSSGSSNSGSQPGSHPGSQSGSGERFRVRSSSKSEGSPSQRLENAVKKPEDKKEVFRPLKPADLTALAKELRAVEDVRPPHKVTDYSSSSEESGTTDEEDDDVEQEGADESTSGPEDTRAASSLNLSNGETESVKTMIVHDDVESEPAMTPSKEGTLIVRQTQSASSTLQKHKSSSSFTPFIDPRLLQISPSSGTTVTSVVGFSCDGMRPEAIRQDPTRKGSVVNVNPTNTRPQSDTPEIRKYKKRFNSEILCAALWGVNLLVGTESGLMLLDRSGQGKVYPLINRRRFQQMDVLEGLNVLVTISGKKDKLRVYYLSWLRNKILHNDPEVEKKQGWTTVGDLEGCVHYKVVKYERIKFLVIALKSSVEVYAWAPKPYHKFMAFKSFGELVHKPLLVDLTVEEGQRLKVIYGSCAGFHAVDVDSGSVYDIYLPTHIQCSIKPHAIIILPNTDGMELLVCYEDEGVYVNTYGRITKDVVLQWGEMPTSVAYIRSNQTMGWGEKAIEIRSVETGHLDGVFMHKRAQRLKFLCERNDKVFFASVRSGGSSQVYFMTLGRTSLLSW
Chain of Cyclin-dependent kinase 1 (Homo sapiens) (P06493 whole entry, looked up): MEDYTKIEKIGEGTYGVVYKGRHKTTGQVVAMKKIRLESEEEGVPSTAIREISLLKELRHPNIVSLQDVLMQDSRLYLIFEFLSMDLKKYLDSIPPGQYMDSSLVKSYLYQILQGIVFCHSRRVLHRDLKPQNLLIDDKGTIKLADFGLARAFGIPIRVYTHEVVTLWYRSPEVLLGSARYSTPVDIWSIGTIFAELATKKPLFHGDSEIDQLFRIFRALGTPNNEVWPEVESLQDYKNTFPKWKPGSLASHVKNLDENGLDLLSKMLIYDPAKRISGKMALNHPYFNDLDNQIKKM
Chain of Glycogen synthase kinase-3 beta (Homo sapiens) (P49841 whole entry, looked up): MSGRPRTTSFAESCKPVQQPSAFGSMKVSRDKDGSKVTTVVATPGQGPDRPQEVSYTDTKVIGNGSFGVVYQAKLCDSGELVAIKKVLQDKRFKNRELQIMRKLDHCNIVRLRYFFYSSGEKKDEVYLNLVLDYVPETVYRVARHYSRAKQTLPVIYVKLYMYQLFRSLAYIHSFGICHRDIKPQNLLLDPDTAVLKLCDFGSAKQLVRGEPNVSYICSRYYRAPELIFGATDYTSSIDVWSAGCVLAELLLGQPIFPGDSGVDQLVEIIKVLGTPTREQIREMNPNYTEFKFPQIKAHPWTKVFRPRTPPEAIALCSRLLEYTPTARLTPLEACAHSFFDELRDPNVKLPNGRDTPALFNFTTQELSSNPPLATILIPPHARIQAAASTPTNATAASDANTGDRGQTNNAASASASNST

Row | SMILES | inhibition [1] [%] | ΔTm [2] [°C] | inhibition [7] | further results
1 | CCC(=O)Nc1nc(C)c(-c2csc(Nc3cc(OC)ccc3OC)n2)s1 | > 50 | 2.7 | inactive | inhibition [3]: > 50%; inhibition [4]: > 50%; inhibition [5]: > 50%; inhibition [6]: > 50%
2 | O=C(NCC1COc2ccccc2O1)c1ccc(NC(=O)c2ccco2)cc1 (centres undefined) |  | 1.2 | Active | 
3 | c1cc2[nH]c3c(c2c2nonc12)CCCC3 |  | 0 |  | 
4 | O=C(O)c1cc(-c2ccc(-c3ccccc3[N+](=O)[O-])o2)nc2ccc3ccccc3c12 |  | 1.7 |  | 

More lines, main results first:

Row | inhibition [1] [%] | ΔTm [2] [°C] | inhibition [7] | SMILES | further results
5 |  | 0.4 |  | Cc1ccc(C(=O)CSc2nnc(-c3ccncc3)[nH]2)c(C)c1 | 
6 | > 50 | 2.1 | Active | CCOCCCn1c(=S)[nH]c2cc(C(=O)NCC3COc4ccccc4O3)ccc2c1=O (centres undefined) | 
7 | > 50 | 1.2 | Active | CS(=O)(=O)c1ccc2nc(NC(=O)CCCOc3ccc(Cl)cc3)sc2c1 | 
8 |  | 1.2 |  | Cc1ccc(NCCCC(=O)N/N=C/c2cc(Br)cc(Br)c2O)cc1 | 

Source: ChEMBL document CHEMBL4477233, “Discovery of novel TAOK2 inhibitor scaffolds from high-throughput screening” (Bioorg Med Chem Lett, 2016)
